This passage reports Activity, inhibition and IC50 results from ChEMBL document CHEMBL1153732, “Lamiridosins, hepatitis C virus entry inhibitors from Lamium album” (J Nat Prod, 2009).

For data set [1], the system named is Hepatitis C virus. The data set is described as follows: Antiviral activity against HCV expressing E1E2 glycoprotein with Vpr-deficient HIV vector assessed as inhibition of viral entry in human Huh7 cells at 20 ug/ml measured after 72 hrs by luciferase reporter gene assay. It is filed as functional, organism-based. As to conditions: Hepacivirus hominis, Huh-7. The essentials:
(§1)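 HCVpp (E1E2 with HIV luciferase vector, made in 293T) was mixed at room temperature with 20 µg/mL compound and added to Huh7 cells for 6 h, then replaced by growth medium. Cells were lysed at 72 h postinfection and luciferase read as % inhibition. Samples in duplicate, experiments repeated at least three times.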
(In general: A reporter such as luciferase makes a cellular process visible.)

Data set [2] concerns Hepatitis C virus. The data set is described as follows: Antiviral activity against HCV expressing E1E2 glycoprotein with Vpr-deficient HIV vector assessed as inhibition of viral entry in human Huh7 cells at 20 ug/ml after 72 hrs by luciferase reporter gene assay in presence of beta-glucosidase enzyme for 0.5 hrs. It is filed as functional, Hepacivirus hominis. As to conditions: Huh-7. The essentials: (§2)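 Iridoid glucosides were hydrolysed with β-glucosidase for 0.5 h or 4 h before testing at 20 µg/mL. Hydrolysates were mixed at rt with HCVpp and incubated with Huh7 cells for 6 h, then the medium was changed. Luciferase was read at 72 h postinfection as % inhibition. Duplicates, ≥3 experiments.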

The subject of data set [3] is Hepatitis C virus. Put plainly: Antiviral activity against HCV expressing E1E2 glycoprotein with Vpr-deficient HIV vector assessed as inhibition of viral entry in human Huh7 cells at 20 ug/ml after 72 hrs by luciferase reporter gene assay in presence of beta-glucosidase enzyme for 4 hrs. The note with it: Huh-7. It is filed as functional, Hepacivirus hominis. The essentials:
as §2

Data set [4] deals with Hepatitis C virus. Put plainly: Antiviral activity against HCV expressing E1E2 glycoprotein with Vpr-deficient HIV vector assessed as inhibition of pseudoparticle entry in human Huh7 cells at 100 ug/ml preincubated for 20 mins measured after 72 hrs by luciferase reporter gene assay. As to conditions: Huh-7. It is filed as functional. The essentials: (§3)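 HCV E1E2 or VSVG pseudoviruses were made by cotransfecting 293T cells with the envelope plasmid and pNL4-3-Luc-R-E-, then harvested at 48 h and filtered. Each pseudovirus was preincubated 20 min at rt with 100 µg/mL sample or DMSO, then put on Huh7 cells for 6 h before the medium was replaced. Luciferase was read at 72 h as % of no-drug control. Duplicates, ≥3 experiments.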

In data set [5] the test system is Hepatitis C virus. Put plainly: Antiviral activity against HCV expressing E1E2 glycoprotein with Vpr-deficient HIV vector assessed as inhibition of pseudoparticle entry in human Huh7 cells preincubated for 20 mins measured after 72 hrs by luciferase reporter gene assay. It is filed as functional, organism-based, Hepacivirus hominis. The note with it: Huh-7. The essentials:
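HCV E1E2/HIV-luciferase pseudovirus was preincubated 20 min at rt with a range of concentrations in µg/mL and incubated with Huh7 cells (8 × 10^4 per well, seeded the day before) for 6 h, then the medium was replaced. Luciferase was measured at 72 h and expressed as % of no-drug control. IC50 came from the concentration-response. Duplicates, ≥3 repeats.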

The test system of data set [6] is Vesicular stomatitis virus. The data set is described as follows: Antiviral activity against VSV with Vpr-deficient HIV vector assessed as inhibition of VSVG pseudo-particle entry in human Huh7 cells at 100 ug/ml preincubated for 20 mins measured after 72 hrs by luciferase reporter gene assay. It is filed as functional, organism-based. The note with it: Huh-7. The essentials: as §3

The nature of data set [7]: Cytotoxicity against human HepG2(2.2.15) cells at 50 ug/ml. It is filed as cell-based.
The target in data set [8] is T1, CD81 antigen (Homo sapiens) (UniProt P60033).
T1 sequence (whole entry): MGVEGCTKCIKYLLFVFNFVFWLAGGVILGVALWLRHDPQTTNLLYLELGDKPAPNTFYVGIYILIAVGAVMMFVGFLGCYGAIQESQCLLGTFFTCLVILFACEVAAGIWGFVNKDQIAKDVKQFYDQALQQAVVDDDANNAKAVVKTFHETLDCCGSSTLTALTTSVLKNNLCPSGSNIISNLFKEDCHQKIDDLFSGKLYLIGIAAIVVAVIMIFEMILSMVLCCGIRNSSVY
Put plainly: Inhibition of human recombinant GST-tagged CD81 protein assessed as HCV E1E2 binding after 1 hr by Western blot analysis. Put shortly: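 Lysates of 293T cells expressing HCV E1E2 were taken 48 h post-transfection in 0.5% Triton X-100 buffer with protease inhibitor and clarified. They were rocked with 50 µg/mL compound or DMSO and 5 µg CD81-GST (large extracellular loop of human CD81) at 4 °C for 16 h. Glutathione beads were added for 1 h at 4 °C, then washed. Western blot for E2 and GST; GST alone served as control.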
(In general: A western blot detects proteins with antibodies after separation by electrophoresis.)

Data set [9] relates to Hepatitis C virus. Put plainly: Antiviral activity against HCV infected in human Huh7 cells assessed as inhibition of viral replication after 48 hrs by NS5A staining. As to conditions: Huh-7, 48 h.
The subject of data set [10] is Hepatitis C virus. The data set is described as follows: Antiviral activity against HCV expressing E1E2 glycoprotein with Vpr-deficient HIV vector assessed as inhibition of viral entry in human Huh7 cells at 20 ug/ml after 72 hrs by luciferase reporter gene assay. As to conditions: Huh-7, 72 h. It is filed as functional, Hepacivirus hominis. Put shortly:
as §1

pIC50: −log10 of the molar value. In brackets after ≈: the same amount, converted by molar mass. Activity calls are given as the source filed them. No cut-off for these calls is given here.

Broadly, the inhibition is the change of the read-out against control, counted positive when it falls. For orientation: pIC50 means −log10 of the IC50, conventionally taken in molar units. For orientation: IC50 means the midpoint of a concentration-inhibition curve.

Consider `C[C@H]1[C@H]2[C@H](O[C@@H]3O[C@H](CO)[C@@H](O)[C@H](O)[C@H]3O)OC=C(C(=O)O)[C@H]2C[C@@H]1O`, for which the result in [1] was inactive. Further, the inhibition at 20 µg/mL is -21.6% in data set [2] and 5.3% in data set [3].
Consider `COC(=O)C1=CO[C@@H](O[C@@H]2O[C@H](CO)[C@@H](O)[C@H](O)[C@H]2O)[C@@H]2[C@H](C)[C@@H](O)C[C@H]12`, for which the outcome in [1] was inactive. In addition, the inhibition at 20 µg/mL in [2] was -12.7%; in data set [3] it was 0.4%.
In the case of `COC(=O)C1=CO[C@@H](O[C@@H]2O[C@H](CO)[C@@H](O)[C@H](O)[C@H]2O)[C@H]2[C@@H]1[C@H](O)[C@H](O)[C@]2(C)O`, the outcome in data set [4] (Hepacivirus hominis) and in data set [1] was inactive.
`OCC1=C[C@@H](O)[C@@H]2C=CO[C@@H](O[C@@H]3O[C@H](CO)[C@@H](O)[C@H](O)[C@H]3O)[C@H]12`: in [1], the result was inactive.
For the compound `COC(=O)C1=COC(O)[C@H]2[C@@H]1[C@H](O)[C@H](O)C2(C)O` (mixture of isomers), the pIC50 in data set [5] was 5.64. The inhibition at 100 µg/mL in data set [4] came to 50%. In addition, the result in data set [6], in data set [1] and in [8] was inactive. Also, the Activity entry in data set [7] is given as “Non-toxic”. For the same compound, the IC50 in [9] is 15 µg/mL.
With `O=C(OCC1=C[C@@H](O)[C@@H]2C=CO[C@@H](O[C@@H]3O[C@H](CO)[C@@H](O)[C@H](O)[C@H]3O)[C@H]12)c1ccc(O)cc1` [AGNUSIDE], the outcome in [1] was inactive. Also, the inhibition at 20 µg/mL in [2] came out at 12.9%; in data set [3], 20.3%.
Consider `O=C(/C=C/c1ccc(O)cc1)OCC1=C[C@@H](O)[C@@H]2C=CO[C@@H](O[C@@H]3O[C@H](CO)[C@@H](O)[C@H](O)[C@H]3O)[C@H]12` [EUROSTOSIDE], for which the outcome in [1] and in [8] was inactive. Moreover, the inhibition at 20 µg/mL in data set [2] amounted to 46.6%; in [3], 56.6%. Besides, the IC50 in data set [9] turned out to be 20 µg/mL (≈ 40.6 µM).
For the compound `COC(=O)C1=CO[C@@H](O[C@@H]2O[C@H](CO)[C@@H](O)[C@H](O)[C@H]2O)[C@H]2[C@@H]1C=C[C@@]2(O)CO` [GARDENOSIDE], the result in data set [1] was inactive. The inhibition at 20 µg/mL is -3.4% in data set [2] and 21.1% in data set [3].
As to `COC(=O)C1=CO[C@@H](O)[C@@H]2C(CO)=CC[C@H]12` [GENIPIN], the result in data set [8] was inactive. Further, in [10], the inhibition at 20 µg/mL came to 73.2%. In addition, the IC50 in data set [9] was 20 µg/mL (≈ 88.4 µM).
As for `COC(=O)C1=CO[C@@H](O[C@@H]2O[C@H](CO)[C@@H](O)[C@H](O)[C@H]2O)[C@@H]2C(CO)=CC[C@H]12` [GENIPOSIDE], in data set [1], the outcome was inactive. Moreover, the inhibition at 20 µg/mL is 9.8% in data set [2], 17.1% in [3] and 1.1% in [10].
Turning to `C[C@]1(OC(=O)/C=C/c2ccccc2)C[C@@H](O)[C@]2(O)C=CO[C@@H](O[C@@H]3O[C@H](CO)[C@@H](O)[C@H](O)[C@H]3O)[C@@H]21` [HARPAGOSIDE], in data set [1], the outcome was inactive. In addition, the inhibition at 20 µg/mL in [2] was -41.7%; in data set [3] it was 17.1%; in [10], 2.1%.
In the case of `C[C@@H]1[C@H]2[C@H](O[C@@H]3O[C@H](CO)[C@@H](O)[C@H](O)[C@H]3O)OC=C(C(=O)O)[C@H]2C[C@@H]1O` [LOGANIC ACID], the result in [1] and in [8] was inactive. Also, the inhibition at 20 µg/mL in data set [2] was determined as 39.4%; in data set [3], 52.5%. Further, the IC50 in data set [9] was found to be 11 µg/mL (≈ 29.2 µM).
Take `COC(=O)C1=CO[C@@H](O[C@@H]2O[C@H](CO)[C@@H](O)[C@H](O)[C@H]2O)[C@@H]2[C@@H](C)[C@@H](O)C[C@H]12` [LOGANIN]: the outcome in data set [1] and in data set [8] was inactive. The inhibition at 20 µg/mL amounted to 24.8% in data set [2] and 41.4% in [3]. Besides, the IC50 in data set [9] is 16 µg/mL (≈ 41 µM).
Take `COc1cc(C(=O)O[C@H]2[C@@H]3C=CO[C@@H](O[C@@H]4O[C@H](CO)[C@@H](O)[C@H](O)[C@H]4O)[C@@H]3[C@@]3(CO)O[C@@H]23)ccc1O` [PICROSIDE II]: the outcome in data set [1] was inactive. In addition, the inhibition at 20 µg/mL in [2] is 31.6%; in [3] it was 59.4%.
Take `COC(=O)C1=CO[C@@H](O[C@@H]2O[C@H](CO)[C@@H](O)[C@H](O)[C@H]2O)[C@H]2[C@@H]1[C@H](O)C[C@]2(C)O` [SHANZHISIDE METHYL ESTER]: the result in [1] and in data set [8] was inactive. Moreover, the inhibition at 20 µg/mL in data set [2] is 49%; in data set [3], 61.2%; in [10], -13.1%. Further, in data set [9], the IC50 came out at 18 µg/mL (≈ 44.3 µM).
In the case of `COC(=O)C1=CO[C@@H](O[C@@H]2O[C@H](CO)[C@@H](O)[C@H](O)[C@H]2O)[C@H]2[C@@H]1C(=O)C[C@@H]2C` [VERBENALIN], the result in data set [1] was inactive. Further, the inhibition at 20 µg/mL in data set [2] worked out at 21.9%; in data set [3], 43.4%.
